Key:
[1] = molecular target: T1, Glycogen phosphorylase, liver form (Rattus norvegicus) (UniProt P09811); test: Inhibition of glycogen phosphorylase a in Wistar rat hepatocytes assessed as effect on conversion of GPa to GPb forms by measuring GPa level at 25 mM after 30 mins in presence of 9 mM 5-thioglucose relative to 5 mM glucose; assay type: cell-based; design: scale not given: the % may be the effect or the level left; settings: Hepatocyte
T1 sequence (whole entry): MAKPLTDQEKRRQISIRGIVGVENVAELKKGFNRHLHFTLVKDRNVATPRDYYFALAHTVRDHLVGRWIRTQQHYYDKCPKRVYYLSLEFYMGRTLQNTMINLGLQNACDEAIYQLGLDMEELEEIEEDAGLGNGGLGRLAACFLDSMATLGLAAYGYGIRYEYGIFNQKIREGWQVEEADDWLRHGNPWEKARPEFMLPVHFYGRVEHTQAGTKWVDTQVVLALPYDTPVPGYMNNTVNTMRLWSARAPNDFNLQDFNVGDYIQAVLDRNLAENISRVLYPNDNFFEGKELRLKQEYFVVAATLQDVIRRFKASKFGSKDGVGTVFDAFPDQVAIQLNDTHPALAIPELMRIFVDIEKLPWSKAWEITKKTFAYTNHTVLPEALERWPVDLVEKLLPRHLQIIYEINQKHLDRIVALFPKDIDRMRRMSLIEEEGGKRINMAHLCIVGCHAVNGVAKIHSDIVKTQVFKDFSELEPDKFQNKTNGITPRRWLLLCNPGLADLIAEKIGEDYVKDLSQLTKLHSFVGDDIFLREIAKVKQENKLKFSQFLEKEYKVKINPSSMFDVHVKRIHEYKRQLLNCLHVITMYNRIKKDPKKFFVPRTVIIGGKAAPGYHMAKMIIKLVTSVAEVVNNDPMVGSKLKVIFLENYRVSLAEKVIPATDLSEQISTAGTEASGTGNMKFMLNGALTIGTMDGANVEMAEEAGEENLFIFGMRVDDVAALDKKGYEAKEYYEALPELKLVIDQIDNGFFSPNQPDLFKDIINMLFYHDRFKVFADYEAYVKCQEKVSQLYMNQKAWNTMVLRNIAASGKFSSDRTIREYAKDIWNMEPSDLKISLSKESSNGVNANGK
Outline: (§1)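 Hepatocytes from male Wistar rats (200-300 g), isolated by collagenase perfusion, seeded at 6 x 10⁴ cells/cm² in MEM with 5% calf serum. After attachment they were cultured 24 h in serum-free MEM with 5 mM glucose, 10 nM dexamethasone and 1 nM insulin. Agents were added 1 h after the medium change and incubated 30 min. Cells were snap frozen, and GPa activity was read by coupling to glucose 6-phosphate dehydrogenase. Values are % of the 5 mM glucose control (with or without 9 mM 5-thioglucose); means ± SEM, n=5 preparations; paired t-test.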

[2] = molecular target: T1, Glycogen phosphorylase, liver form (Rattus norvegicus); test: Inhibition of glycogen phosphorylase a in Wistar rat hepatocytes assessed as effect on conversion of GPa to GPb forms by measuring GPa level at 25 mM after 30 mins relative to 5 mM glucose; assay type: cell-based; design: scale not given: the % may be the effect or the level left; settings: Hepatocyte; outline: as §1
[3] = molecular target: T2, Glycogen phosphorylase, muscle form (Oryctolagus cuniculus, UniProt P00489); test: Inhibition of rabbit skeletal muscle glycogen phosphorylase b assessed as inorganic phosphate release; settings: read-out: Ki
T2 sequence (P00489 whole entry): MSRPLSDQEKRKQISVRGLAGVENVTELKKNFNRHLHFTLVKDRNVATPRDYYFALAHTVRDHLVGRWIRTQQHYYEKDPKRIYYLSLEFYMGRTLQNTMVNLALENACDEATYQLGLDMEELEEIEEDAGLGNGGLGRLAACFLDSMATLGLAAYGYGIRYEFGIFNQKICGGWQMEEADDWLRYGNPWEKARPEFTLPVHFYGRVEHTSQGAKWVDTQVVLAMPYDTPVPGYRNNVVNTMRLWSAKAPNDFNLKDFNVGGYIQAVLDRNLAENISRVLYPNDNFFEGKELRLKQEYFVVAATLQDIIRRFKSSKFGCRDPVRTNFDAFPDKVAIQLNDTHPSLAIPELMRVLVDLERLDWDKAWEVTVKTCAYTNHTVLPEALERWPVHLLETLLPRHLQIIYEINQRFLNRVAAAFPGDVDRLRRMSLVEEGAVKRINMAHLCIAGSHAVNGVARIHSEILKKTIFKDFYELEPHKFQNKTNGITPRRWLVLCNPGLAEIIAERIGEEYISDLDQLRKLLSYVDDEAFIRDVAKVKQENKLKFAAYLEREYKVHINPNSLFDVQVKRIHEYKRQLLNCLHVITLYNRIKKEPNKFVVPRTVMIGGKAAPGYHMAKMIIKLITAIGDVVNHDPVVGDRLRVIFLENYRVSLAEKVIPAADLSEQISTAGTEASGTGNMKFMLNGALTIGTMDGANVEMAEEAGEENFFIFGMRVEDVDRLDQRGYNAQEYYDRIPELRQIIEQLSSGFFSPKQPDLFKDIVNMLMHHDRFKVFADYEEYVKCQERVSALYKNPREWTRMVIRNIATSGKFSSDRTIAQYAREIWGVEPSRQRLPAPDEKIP

[4] = Octanol water partition coefficient, logP of the compound; assay type: physicochemical
[5] = Permeability in human Caco2 cells; assay type: ADME, cell-based; settings: Caco-2, read-out: permeability
[6] = molecular target: T1, Glycogen phosphorylase, liver form (Rattus norvegicus); test: Inhibition of glycogen phosphorylase a in Wistar rat hepatocytes assessed as effect on conversion of GPa to GPb forms by measuring GPa level at 20 uM after 30 mins relative to 5 mM glucose; assay type: cell-based; design: scale not given: the % may be the effect or the level left; settings: Hepatocyte; outline: as §1
[7] = molecular target: T1, Glycogen phosphorylase, liver form (Rattus norvegicus); test: Inhibition of glycogen phosphorylase a in Wistar rat hepatocytes assessed as effect on conversion of GPa to GPb forms by measuring GPa level at 2 uM after 30 mins relative to 5 mM glucose; assay type: cell-based; design: scale not given: the % may be the effect or the level left; settings: Hepatocyte; outline: as §1
[8] = molecular target: T3, Glycogen phosphorylase, muscle form (Homo sapiens, UniProt P11217); test: Inhibition of glycogen phosphorylase b (unknown origin)
T3 sequence (P11217 whole entry): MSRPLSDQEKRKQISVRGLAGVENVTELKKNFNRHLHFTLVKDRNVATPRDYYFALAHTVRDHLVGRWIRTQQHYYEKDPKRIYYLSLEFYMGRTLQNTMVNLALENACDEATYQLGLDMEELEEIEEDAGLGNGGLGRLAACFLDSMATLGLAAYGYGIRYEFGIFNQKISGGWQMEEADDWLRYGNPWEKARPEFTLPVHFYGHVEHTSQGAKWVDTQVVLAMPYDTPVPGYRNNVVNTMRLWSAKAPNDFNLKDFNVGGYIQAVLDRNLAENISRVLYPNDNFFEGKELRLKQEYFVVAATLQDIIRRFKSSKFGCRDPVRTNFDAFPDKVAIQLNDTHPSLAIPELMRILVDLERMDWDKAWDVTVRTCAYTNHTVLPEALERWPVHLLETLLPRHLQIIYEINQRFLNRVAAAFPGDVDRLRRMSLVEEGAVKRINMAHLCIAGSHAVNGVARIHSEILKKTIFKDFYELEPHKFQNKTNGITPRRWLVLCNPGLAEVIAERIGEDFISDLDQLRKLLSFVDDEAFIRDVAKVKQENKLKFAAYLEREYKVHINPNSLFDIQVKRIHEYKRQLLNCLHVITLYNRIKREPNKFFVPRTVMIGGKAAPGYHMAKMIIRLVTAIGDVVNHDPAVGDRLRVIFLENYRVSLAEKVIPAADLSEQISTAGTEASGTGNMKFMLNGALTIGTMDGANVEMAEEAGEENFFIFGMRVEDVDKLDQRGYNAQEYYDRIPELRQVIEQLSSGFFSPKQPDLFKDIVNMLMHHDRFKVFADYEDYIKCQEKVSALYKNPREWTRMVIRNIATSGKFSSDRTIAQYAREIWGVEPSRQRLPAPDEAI
Outline: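 Rabbit muscle GPb (5 μg/ml) was assayed at 30 °C in the glycogen-synthesis direction by measuring released inorganic phosphate. Buffer was 30 mM imidazole/HCl pH 6.8 with 60 mM KCl, 0.6 mM EDTA and 0.6 mM DTT. Glycogen 0.2% w/v and AMP 1 mM were held constant, with Glc-1-P at 2-20 mM and varied inhibitor. Enzyme and glycogen were preincubated 15 min, then Glc-1-P was added. Ki was obtained by non-linear regression of initial velocities.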

[9] = molecular target: T1, Glycogen phosphorylase, liver form (Rattus norvegicus); test: Inhibition of glycogen phosphorylase a in Wistar rat hepatocytes assessed as effect on conversion of GPa to GPb forms by measuring GPa level at 9 mM after 30 mins relative to 5 mM glucose; assay type: cell-based; design: scale not given: the % may be the effect or the level left; settings: Hepatocyte; outline: as §1
[10] = molecular target: T4, Glycogen phosphorylase, liver form (Homo sapiens, UniProt P06737); test: Inhibition of glycogen phosphorylase a (unknown origin)
T4 sequence (P06737 whole entry): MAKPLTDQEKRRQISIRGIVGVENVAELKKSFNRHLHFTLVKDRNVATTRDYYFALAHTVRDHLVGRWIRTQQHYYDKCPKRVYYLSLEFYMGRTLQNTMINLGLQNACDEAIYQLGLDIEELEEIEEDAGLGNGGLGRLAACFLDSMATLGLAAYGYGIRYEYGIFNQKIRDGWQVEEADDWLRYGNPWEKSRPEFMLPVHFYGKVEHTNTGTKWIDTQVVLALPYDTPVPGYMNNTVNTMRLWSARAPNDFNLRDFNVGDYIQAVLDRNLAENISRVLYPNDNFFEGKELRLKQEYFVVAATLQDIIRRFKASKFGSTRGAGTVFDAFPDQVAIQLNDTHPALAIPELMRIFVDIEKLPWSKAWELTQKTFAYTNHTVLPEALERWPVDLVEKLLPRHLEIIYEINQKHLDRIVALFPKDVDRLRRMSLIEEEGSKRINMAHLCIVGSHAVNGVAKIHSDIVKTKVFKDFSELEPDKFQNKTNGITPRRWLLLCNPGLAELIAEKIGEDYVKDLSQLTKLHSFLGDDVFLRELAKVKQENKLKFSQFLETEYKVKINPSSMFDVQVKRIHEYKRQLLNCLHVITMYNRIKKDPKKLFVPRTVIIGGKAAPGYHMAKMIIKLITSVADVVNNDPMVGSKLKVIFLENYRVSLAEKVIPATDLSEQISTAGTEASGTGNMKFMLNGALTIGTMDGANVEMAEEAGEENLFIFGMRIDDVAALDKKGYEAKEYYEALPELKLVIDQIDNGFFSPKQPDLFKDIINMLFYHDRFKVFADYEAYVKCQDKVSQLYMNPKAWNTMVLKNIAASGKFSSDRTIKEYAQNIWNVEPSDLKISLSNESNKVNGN

Ki [3] [µM] | logP [4] | Papp [5] [×10⁻⁶ cm/s] | Activity [6] [%] | Activity [7] [%] | SMILES | other results
– | – | – | – | – | OC[C@H]1OC(O)[C@H](O)[C@@H](O)[C@@H]1O (stereo partly drawn) | Activity [1]: 78.7%; Activity [2]: 64.1%
4.98 | 0.296 | 9.85 | 106 | 105 | CC(C)c1ccc(/C=C/C(=O)N[C@@H]2O[C@H](CO)[C@@H](O)[C@H](O)[C@H]2O)cc1 | –
– | – | – | – | – | OC[C@H]1O[C@H](O[C@H]2[C@H](O)[C@@H](O)[C@@H](O[C@H]3[C@H](O)[C@@H](O)[C@@H](O[C@H]4[C@H](O)[C@@H](O)[C@@H](O[C@H]5[C@H](O)[C@@H](O)[C@@H](O[C@H]6[C@H](O)[C@@H](O)[C@@H](O[C@H]7[C@H](O)[C@@H](O)C(O)O[C@@H]7CO)O[C@@H]6CO)O[C@@H]5CO)O[C@@H]4CO)O[C@@H]3CO)O[C@@H]2CO)[C@H](O)[C@@H](O)[C@@H]1O (stereo partly drawn) | Ki [8]: 1000 µM
– | – | – | – | – | O=C[C@H](O)[C@@H](O)[C@H](O)[C@H](S)CO | Activity [9]: 106%
48.7 | 0.208 | 9.51 | 100 | 93 | O=C(CCCc1ccc2c(c1)CCCC2)N[C@@H]1O[C@H](CO)[C@@H](O)[C@H](O)[C@H]1O | –
– | – | – | – | – | O=c1c(O)c(-c2ccc(O)c(O)c2)oc2cc(O)cc(O)c12 [QUERCETIN] | IC50 [10]: 4.8 µM
8.25 | -0.082 | 5.09 | 80.3 | 84.5 | O=C(COc1ccc(-c2ccccc2)cc1)N[C@@H]1O[C@H](CO)[C@@H](O)[C@H](O)[C@H]1O | –
– | – | – | – | – | OC[C@H]1O[C@H](O)[C@H](O)[C@@H](O)[C@@H]1O | Ki [10]: 4900 µM
– | – | – | – | – | O=C(NCCOCCOCCNC(=O)c1cc2cc(Cl)ccc2[nH]1)c1cc2cc(Cl)ccc2[nH]1 | IC50 [10]: 0.006 µM
– | – | – | – | – | O=C(O)C1=C(C(=O)O)NC=CC1 | Ki [8]: 0.0016 µM
5.14 | 0.851 | 8.02 | 83.3 | 89.4 | O=C(/C=C/c1ccc(-c2ccccc2)cc1)N[C@@H]1O[C@H](CO)[C@@H](O)[C@H](O)[C@H]1O | –
